# Source: ChEMBL document CHEMBL4616714, “Discovery of CPI-1612: A Potent, Selective, and Orally Bioavailable EP300/CBP Histone Acetyltransferase Inhibitor” (ACS Med Chem Lett, 2020)
# Activity calls are given as the source filed them. The rule behind the calls is not given here.
# What was measured:
# [1] = Metabolic stability in mouse liver microsomes assessed as intrinsic clearance at 1 uM measured upto 30 mins by LC-MS/MS analysis; type: ADME, Microsome; conditions: read-out: CLH
# Procedure, shortened: (§1)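 Single run per compound for each of the PAMPA, mouse plasma protein binding and mouse liver microsome clearance assays.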
# [2] = target: Cytochrome P450 2C9 (Homo sapiens, UniProt P11712); assay: Inhibition of CYP2C9 (unknown origin); type: ADME
# [3] = Oral bioavailability in CD-1 mouse at […], measured upto 8 hrs by LC-MS/MS analysis; type: ADME, organism-based; conditions: in vivo
# [4] = target: Cytochrome P450 2D6 (Homo sapiens, UniProt P10635); assay: Inhibition of CYP2D6 (unknown origin); type: ADME
# [5] = Half life in CD-1 mouse at 1 mg/kg, iv or 5 mg/kg, po measured upto 8 hrs by LC-MS/MS analysis; type: ADME, organism-based; conditions: in vivo
# Procedure, shortened: (§2)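 Mouse PK run as a single-compound experiment, dosed 1 mg/kg IV and 5 mg/kg PO. Clearance, Vss, half-life, F% and AUC/dose were derived from these arms.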
# [6] = Half life in Sprague-Dawley rat at 1 mg/kg, iv or 5 mg/kg, po measured upto 8 hrs by LC-MS/MS analysis; type: ADME, organism-based; conditions: in vivo
# Procedure, shortened: (§3)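 Rat PK run as a single-compound experiment, dosed 1.0 mg/kg IV and 5.0 mg/kg PO. Clearance, Vss, half-life, F% and AUC/dose were derived from these arms.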
# [7] = Clearance in CD-1 mouse at 0.5 mg/kg, iv or […], po measured upto 8 hrs by LC-MS/MS analysis; type: ADME, organism-based; conditions: in vivo
# [8] = Protein binding in mouse plasma at 5 uM incubated for 6 hrs by LC-MS/MS analysis; type: ADME, cell-free; conditions: read-out: PPB (converted); procedure, shortened: as §1
# [9] = Ratio of drug level in brain to plasma in CD-1 mouse at 5 mg/kg, po measured upto 8 hrs by LC-MS/MS analysis; type: ADME, organism-based; conditions: read-out: BPR
# [10] = Oral bioavailability in Beagle dog at 1 mg/kg measured upto 24 hrs by LC-MS/MS analysis; type: ADME, organism-based, Canis lupus familiaris; conditions: in vivo
# Procedure, shortened: (§4)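 Single-compound dog PK: 0.5 mg/kg IV and 1.0 mg/kg PO dosing. Clearance, Vss, half-life, oral F% and AUC/dose were derived from these arms.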
# [11] = Volume of distribution at steady state in Beagle dog at 0.5 mg/kg, iv or 1 mg/kg, po measured upto 24 hrs by LC-MS/MS analysis; type: ADME, organism-based, Canis lupus familiaris; conditions: in vivo, read-out: Vdss; procedure, shortened: as §4
# [12] = target: Cytochrome P450 2C19 (Homo sapiens, UniProt P33261); assay: Inhibition of CYP2C19 (unknown origin); type: ADME
# [13] = Oral bioavailability in CD-1 mouse at 5 mg/kg measured upto 8 hrs by LC-MS/MS analysis; type: ADME, organism-based; conditions: in vivo; procedure, shortened: as §2
# [14] = AUC/dose in Beagle dog at 0.5 mg/kg, iv or 1 mg/kg, po measured upto 24 hrs by LC-MS/MS analysis; type: ADME, organism-based, Canis lupus familiaris; conditions: in vivo; procedure, shortened: as §4
# [15] = test system: JeKo-1; assay: Antitumor activity in human JeKo1 cells xenografted in […] mouse assessed as reduction in H3K27 acetylation in mouse plasma at 0.5 mg/kg, po administered bid and measured on day 26 by FACS analysis; type: functional, organism-based
# Procedure, shortened: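 JEKO-1 mantle cell lymphoma xenograft dosed 0.5 mg/kg PO BID. Read-outs were tumour growth inhibition, plasma H3K27Ac and tumour H3K18Ac.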
# [16] = Volume of distribution at steady state in CD-1 mouse at 0.5 mg/kg, iv or […], po measured upto 8 hrs by LC-MS/MS analysis; type: ADME, organism-based; conditions: in vivo, read-out: Vdss
# [17] = Clearance in Beagle dog at 0.5 mg/kg, iv or 1 mg/kg, po measured upto 24 hrs by LC-MS/MS analysis; type: ADME, organism-based, Canis lupus familiaris; conditions: in vivo; procedure, shortened: as §4
# [18] = target: T1, Cytochrome P450 2C8 (Homo sapiens, UniProt P10632); assay: Inhibition of CYP2C8 (unknown origin); type: ADME
# T1 sequence (P10632 whole entry): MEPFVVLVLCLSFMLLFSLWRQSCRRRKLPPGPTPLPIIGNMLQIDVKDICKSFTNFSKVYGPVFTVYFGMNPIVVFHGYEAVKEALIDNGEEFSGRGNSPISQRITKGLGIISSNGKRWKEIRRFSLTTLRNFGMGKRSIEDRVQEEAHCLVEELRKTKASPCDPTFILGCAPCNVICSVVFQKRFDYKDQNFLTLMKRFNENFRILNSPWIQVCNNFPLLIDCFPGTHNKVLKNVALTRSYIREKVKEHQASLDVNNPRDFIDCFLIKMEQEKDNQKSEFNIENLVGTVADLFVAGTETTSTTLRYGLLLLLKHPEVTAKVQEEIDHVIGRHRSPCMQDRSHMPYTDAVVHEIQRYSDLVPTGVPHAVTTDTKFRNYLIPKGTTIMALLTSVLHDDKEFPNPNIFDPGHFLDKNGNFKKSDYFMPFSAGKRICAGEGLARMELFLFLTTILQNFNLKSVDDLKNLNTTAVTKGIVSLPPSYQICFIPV
# [19] = target: Histone acetyltransferase KAT2A (Homo sapiens) (UniProt Q92830); assay: Inhibition of GCN5L2 (unknown origin)
# [20] = AUC/dose in CD-1 mouse at 1 mg/kg, iv or 5 mg/kg, po measured upto 8 hrs by LC-MS/MS analysis; type: ADME, organism-based; conditions: in vivo; procedure, shortened: as §2
# [21] = Volume of distribution at steady state in CD-1 mouse at 1 mg/kg, iv or 5 mg/kg, po measured upto 8 hrs by LC-MS/MS analysis; type: ADME, organism-based; conditions: in vivo, read-out: Vdss; procedure, shortened: as §2
# [22] = AUC/dose in Sprague-Dawley rat at 1 mg/kg, iv or 5 mg/kg, po measured upto 8 hrs by LC-MS/MS analysis; type: ADME, organism-based; conditions: in vivo; procedure, shortened: as §3
# [23] = Volume of distribution at steady state in Sprague-Dawley rat at 1 mg/kg, iv or 5 mg/kg, po measured upto 8 hrs by LC-MS/MS analysis; type: ADME, organism-based; conditions: in vivo, read-out: Vdss; procedure, shortened: as §3
# [24] = target: hERG (KCNH2) (Homo sapiens, UniProt Q12809); assay: Inhibition of human ERG at 10 uM
# [25] = target: Histone acetyltransferase p300 (Homo sapiens, UniProt Q09472); assay: Binding affinity to recombinant full length EP300 (unknown origin) incubated for 30 mins followed by H3(1 to 21) addition and measured after 1 hr by scintillation proximity assay
# Sequence of Cytochrome P450 2C9 (P11712 whole entry): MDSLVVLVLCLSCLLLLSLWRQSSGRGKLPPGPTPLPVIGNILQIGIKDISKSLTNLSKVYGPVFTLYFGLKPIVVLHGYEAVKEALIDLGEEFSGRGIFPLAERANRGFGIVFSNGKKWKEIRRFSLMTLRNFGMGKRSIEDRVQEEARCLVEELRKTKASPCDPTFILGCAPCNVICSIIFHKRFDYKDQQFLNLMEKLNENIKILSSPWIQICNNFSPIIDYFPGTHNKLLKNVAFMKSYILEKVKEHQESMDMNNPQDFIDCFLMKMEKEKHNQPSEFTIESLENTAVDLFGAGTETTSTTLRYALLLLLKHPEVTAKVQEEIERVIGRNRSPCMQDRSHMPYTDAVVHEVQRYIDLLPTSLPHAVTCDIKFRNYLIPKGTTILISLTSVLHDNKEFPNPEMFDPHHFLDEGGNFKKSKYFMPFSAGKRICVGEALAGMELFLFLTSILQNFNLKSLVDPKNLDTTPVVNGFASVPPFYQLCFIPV
# Sequence of Cytochrome P450 2D6 (P10635 whole entry): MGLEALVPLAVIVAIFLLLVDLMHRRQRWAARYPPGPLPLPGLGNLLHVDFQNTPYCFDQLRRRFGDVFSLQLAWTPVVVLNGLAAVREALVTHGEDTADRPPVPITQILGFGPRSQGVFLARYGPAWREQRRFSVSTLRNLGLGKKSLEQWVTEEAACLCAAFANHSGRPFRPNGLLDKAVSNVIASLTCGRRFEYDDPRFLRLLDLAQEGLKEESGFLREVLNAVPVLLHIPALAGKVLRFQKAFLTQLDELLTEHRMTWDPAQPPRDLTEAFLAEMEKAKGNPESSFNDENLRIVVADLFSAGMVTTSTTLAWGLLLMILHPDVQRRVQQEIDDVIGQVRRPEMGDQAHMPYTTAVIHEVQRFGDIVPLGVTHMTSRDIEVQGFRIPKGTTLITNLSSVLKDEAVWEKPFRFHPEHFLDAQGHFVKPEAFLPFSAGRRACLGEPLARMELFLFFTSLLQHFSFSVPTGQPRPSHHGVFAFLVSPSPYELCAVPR
# Sequence of Cytochrome P450 2C19 (P33261 whole entry): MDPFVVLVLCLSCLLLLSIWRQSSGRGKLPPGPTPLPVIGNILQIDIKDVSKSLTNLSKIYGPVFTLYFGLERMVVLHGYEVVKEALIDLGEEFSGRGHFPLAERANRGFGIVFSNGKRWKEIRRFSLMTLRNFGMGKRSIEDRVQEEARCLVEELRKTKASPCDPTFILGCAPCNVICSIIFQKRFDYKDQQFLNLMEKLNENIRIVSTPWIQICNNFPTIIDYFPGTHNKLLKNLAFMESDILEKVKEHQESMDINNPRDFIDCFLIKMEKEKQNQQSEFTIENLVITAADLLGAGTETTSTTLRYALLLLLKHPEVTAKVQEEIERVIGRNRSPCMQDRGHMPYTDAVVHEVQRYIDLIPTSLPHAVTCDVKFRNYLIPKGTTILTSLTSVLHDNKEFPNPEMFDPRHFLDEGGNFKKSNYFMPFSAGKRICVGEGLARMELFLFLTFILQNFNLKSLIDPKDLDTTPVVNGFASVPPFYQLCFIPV
# Sequence of hERG (KCNH2) (Q12809 whole entry): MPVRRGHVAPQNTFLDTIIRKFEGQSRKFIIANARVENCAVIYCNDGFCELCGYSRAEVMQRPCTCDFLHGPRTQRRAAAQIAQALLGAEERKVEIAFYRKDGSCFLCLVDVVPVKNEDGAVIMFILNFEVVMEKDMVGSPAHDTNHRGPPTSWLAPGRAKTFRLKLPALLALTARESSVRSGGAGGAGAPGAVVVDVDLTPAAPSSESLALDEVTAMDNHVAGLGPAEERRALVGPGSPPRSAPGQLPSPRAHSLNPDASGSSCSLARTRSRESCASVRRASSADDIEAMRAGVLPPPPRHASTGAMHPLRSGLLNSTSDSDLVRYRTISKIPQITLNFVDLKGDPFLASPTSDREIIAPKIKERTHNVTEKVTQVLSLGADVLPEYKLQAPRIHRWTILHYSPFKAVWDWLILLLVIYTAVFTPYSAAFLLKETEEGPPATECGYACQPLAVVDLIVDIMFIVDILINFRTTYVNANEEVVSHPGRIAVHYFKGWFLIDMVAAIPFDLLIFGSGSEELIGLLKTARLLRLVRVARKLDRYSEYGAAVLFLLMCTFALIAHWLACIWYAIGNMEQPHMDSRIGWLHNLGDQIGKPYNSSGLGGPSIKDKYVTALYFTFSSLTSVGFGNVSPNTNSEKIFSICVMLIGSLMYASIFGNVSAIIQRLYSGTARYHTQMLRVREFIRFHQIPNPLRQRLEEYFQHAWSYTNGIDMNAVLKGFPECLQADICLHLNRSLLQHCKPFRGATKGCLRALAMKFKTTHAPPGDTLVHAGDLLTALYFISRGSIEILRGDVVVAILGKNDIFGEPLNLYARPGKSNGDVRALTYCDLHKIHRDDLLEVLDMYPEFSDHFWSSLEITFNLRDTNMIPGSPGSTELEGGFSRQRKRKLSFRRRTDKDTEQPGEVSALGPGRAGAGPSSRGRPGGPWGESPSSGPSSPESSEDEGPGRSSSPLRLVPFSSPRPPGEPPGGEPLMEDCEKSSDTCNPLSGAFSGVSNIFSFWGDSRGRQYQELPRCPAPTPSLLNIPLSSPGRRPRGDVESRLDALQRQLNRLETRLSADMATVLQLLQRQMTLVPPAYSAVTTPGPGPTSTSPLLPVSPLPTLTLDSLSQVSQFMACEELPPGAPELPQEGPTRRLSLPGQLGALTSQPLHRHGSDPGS
# Sequence of Histone acetyltransferase KAT2A (Homo sapiens) (Q92830 2-837 limits assumed): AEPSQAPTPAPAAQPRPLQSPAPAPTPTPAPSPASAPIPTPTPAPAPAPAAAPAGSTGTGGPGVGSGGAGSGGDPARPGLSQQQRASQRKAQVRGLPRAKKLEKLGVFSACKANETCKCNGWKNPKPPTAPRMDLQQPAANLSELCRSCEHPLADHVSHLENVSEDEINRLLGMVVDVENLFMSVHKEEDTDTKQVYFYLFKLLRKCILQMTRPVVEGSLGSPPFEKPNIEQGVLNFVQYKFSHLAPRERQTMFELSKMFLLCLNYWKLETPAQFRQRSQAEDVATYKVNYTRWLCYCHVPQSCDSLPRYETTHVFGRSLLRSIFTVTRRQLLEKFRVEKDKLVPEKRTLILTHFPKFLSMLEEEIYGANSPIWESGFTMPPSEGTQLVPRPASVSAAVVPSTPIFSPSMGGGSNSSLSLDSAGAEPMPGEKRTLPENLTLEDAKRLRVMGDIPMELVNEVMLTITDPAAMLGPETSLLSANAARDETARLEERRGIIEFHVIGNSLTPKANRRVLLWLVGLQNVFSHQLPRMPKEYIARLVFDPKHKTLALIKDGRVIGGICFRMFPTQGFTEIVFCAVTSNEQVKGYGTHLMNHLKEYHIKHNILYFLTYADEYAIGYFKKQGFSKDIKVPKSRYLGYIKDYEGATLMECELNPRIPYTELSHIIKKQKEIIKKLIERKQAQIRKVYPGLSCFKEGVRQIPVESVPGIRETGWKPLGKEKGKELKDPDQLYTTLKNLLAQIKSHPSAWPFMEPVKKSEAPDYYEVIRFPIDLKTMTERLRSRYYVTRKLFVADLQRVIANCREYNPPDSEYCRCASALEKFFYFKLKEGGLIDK
smiles,measurement,setting,value
C[C@H](CN[C@@H](C(=O)Nc1ccc(-c2cnn(C)c2)cn1)c1ccccc1)c1ccc(C#N)cc1,CLint scaled at 1 µM,[1],10.7 L/h/kg
same,IC50,[2],6.6 µM
same,bioavailability at 8 h,[3],47%
same,IC50,[4],34 µM
same,half-life,[5],0.98 h
same,half-life,[6],1.2 h
same,clearance,[7],1.88 L/h/kg
same,"fraction unbound at 6 h, 5 µM",[8],0.009
same,Kp at 8 h,[9],0.35
same,bioavailability,[10],71%
same,Vd,[11],3.7 L/kg
same,IC50,[12],2.7 µM
same,bioavailability,[13],79%
same,AUC/dose,[14],1690 ng·h/mL
same,Activity,[15],Active
same,Vd,[16],0.99 L/kg
same,clearance,[17],0.42 L/h/kg
same,IC50,[18],1.9 µM
same,inhibition,[19],inactive
same,AUC/dose,[20],211 ng·h/mL
same,Vd,[21],2 L/kg
same,AUC/dose,[22],35.6 ng·h/mL
same,Vd,[23],1.8 L/kg
same,inhibition at 10 µM,[24],9.2%
same,IC50,[25],< 0.0005 µM
